VLA-4 inh: inhibition in human VLA-4 binding assay, primary screen, VLA-4 allosteric modulator project, MLPCN library, flow cytometry, VLA-4 expressing cells. Integrin alpha-4 (Homo sapiens), P13612. ligand binding flow cytometry. inhibition, % (about 7 µM as worked out from the volumes in the protocol). 0.2% of 330,000 active; in the data active means inhibition above about 50%
CHT allo act: CHT positive allosteric modulators, primary screen, cell-based, membrane potential dye, choline EC20 | CHT-expressing cells; hits give high values; LV-AA mutant CHT in HEK293 cells | B-score at 10 µM | 0.49% of 310,000 active;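 active means initial fluorescence not abnormally high and integrated response B-score, plate-corrected, over 3 SD above library mean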
Target sequence (Q9GZV3 whole entry, looked up): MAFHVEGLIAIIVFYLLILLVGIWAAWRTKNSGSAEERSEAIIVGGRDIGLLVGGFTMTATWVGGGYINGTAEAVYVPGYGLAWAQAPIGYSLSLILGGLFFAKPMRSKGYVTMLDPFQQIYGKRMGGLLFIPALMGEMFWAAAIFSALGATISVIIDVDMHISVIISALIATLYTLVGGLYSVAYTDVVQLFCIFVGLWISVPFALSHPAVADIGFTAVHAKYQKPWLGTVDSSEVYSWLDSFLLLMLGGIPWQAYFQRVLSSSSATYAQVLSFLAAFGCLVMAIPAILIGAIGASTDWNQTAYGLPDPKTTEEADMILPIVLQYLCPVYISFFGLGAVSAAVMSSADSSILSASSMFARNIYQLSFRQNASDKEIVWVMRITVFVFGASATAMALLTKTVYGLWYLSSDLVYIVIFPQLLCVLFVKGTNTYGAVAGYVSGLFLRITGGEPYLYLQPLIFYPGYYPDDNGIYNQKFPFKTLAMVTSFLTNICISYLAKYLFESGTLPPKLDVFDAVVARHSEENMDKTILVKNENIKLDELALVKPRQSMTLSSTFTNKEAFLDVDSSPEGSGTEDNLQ
T cell modulator: modulators of CD8 T cell-vesicle binding, primary screen, mouse 2C CD8+ T cells, flow cytometry | 2C CD8+ T cell-vesicle binding; hits give low values | 0.068% of 330,000 active | response (vesicle binding), % at 7 µM;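 active means response, share of CD8 T cells binding vesicles, and their 90th percentile fluorescence all below set limits, cut at about 80% in these data, passing the limit was not always enough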;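 further: values below 100% mean blocked vesicle binding to the CD8+ T cells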
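System: murine 2C transgenic CD8+ T lymphocytes; also added: QL9-loaded Drosophila micro-vesicles; times: binding 1.5 h at 37 °C; measured by: flow cytometry, PE anti-B7-1 (FL2) versus Alexa647 anti-CD8 (FL8), PFA-fixed; control set: Peptide-free naked vesicles (low) and QL9 vesicles with 0.7% DMSO vehicle (high)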
CHT inh: inhibitors of human choline transporter CHT; 0.86% of 310,000 active; B-score at 10 µM; CHT-expressing cells, membrane potential dye, choline response; hits give low values; High affinity choline transporter 1 (Homo sapiens), Q9GZV3;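 active means B-score over 3 SD under the library average, and starting fluorescence ratio not unusually high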;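 further: choline stimulus applied at its EC90 after an EC20 pre-addition; B-score computed on integrated fluorescence ratio after choline addition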
VLA-4 allo CP: retest of VLA-4 allosteric modulators, confirmation, cell-based, cherry-picked plates, U937, HUTS-21 LIBS antibody | shares compounds with VLA-4 inh | U937 cells, HUTS-21 LIBS mAb binding, flow cytometry; LDV ligand present at threefold Kd | inhibition, % at 6.7 µM | 2% of 1,300 active | AID 2813, 2010; in the data active means inhibition above about 40%;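 further: 0% = ligand without compound and 100% = no ligand background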
CHT block conf: CHT inhibitors, confirmation, cell-based, membrane potential dye, duplicate | AID 493221, 2011 | CHT-expressing cells, choline membrane potential dye; LV-to-AA substituted CHT, HEK293 cells | 70% of 2,400 active | shares compounds with CHT inh | CHT activity remaining % of control (hits give low values), % at 10 µM;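 active means choline transporter activity left, mean of duplicates at 10 µM, below buffer-only control mean minus 3 SD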;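 further: depolarization triggered by choline at its EC90 following an EC20 pre-addition; 0% = hemicholinium-3 full block and 100% = buffer-only control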
HEK293 MPD ctr: membrane potential effects in parental HEK293, counter-screen for CHT inhibitor project, cell-based, membrane potential dye; shares compounds with CHT inh; choline response; active = decrease or increase beyond buffer ±3SD; membrane potential ratio readout (active if shifted either direction beyond buffer ±3SD; no single direction) at 10 µM; 4% of 2,400 active;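 further: parental cells lack the transporter so any hit is non-specific; ratio is peak minus trough fluorescence over baseline after EC90 choline challenge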
* hit, by the source's call; i = inactive; / = no result shown. Most compounds without a hit are left out; they make up all but 1.5% or so of the library.

SMILES	VLA-4 inh	CHT allo act	T cell modulator	CHT inh	VLA-4 allo CP	others
COC(=O)c1cc(CNC(=O)C(C)NS(=O)(=O)c2ccc(C)c(C)c2)ccc1OC (centres undefined)	2.7	i	248.3	i	-0.2
Oc1ccc(Nc2nc(-c3ccc4ccccc4c3)cs2)cc1	2.4	i	159.9	i	/
O=C(O)CSc1cc(C(=O)c2cc(F)ccc2O)cn2c(=O)c3c(-c4ccccc4)csc3nc12	-6.1	i	96.3	-6.99*	/	CHT block conf=26.1%*;HEK293 MPD ctr=i
CC1CCN(c2nc3ccc(C(=O)NCCCN4CCCCC4C)cc3s2)CC1 (centres undefined)	0.6	i	500.0	i	3.1
O=C(N/N=C/c1ccco1)c1ccc(NC(=O)C2CCCCC2)cc1	-2.6	i	274.4	i	/
COc1ccc(NC(=O)Nc2ccc3c(c2)C(=O)N([C@H](C)CO)C[C@H](C)[C@@H](CN(C)C(=O)NC2CCCCC2)O3)cc1	49.6*	/	872.4	/	5.6
CCn1cc(C(=O)N(CCC(C)C)c2c(N)n(Cc3ccccc3)c(=O)[nH]c2=O)c(=O)c2ccc(C)nc21	14.8	i	413.6	-10.2*	/	CHT block conf=49.5%*;HEK293 MPD ctr=i
O=C(NCCCn1ccnc1)C(=O)NCC(c1cccnc1)N1CCN(c2ccccc2)CC1 (centres undefined)	57.2*	i	468.9	i	-6.8
CCN1CCC(Nc2ccnc3cc(Cl)ccc23)CC1	48.0	i	12.2	-6.57*	-5.3	CHT block conf=i;HEK293 MPD ctr=4.18*
O=C(NCCc1ccccc1)C1CCCN(c2cnccn2)C1 (centres undefined)	-1.6	i	834.3	i	/
Cc1ccc(N(C(=O)c2csnn2)C(C(=O)NCc2ccccc2)c2ccccn2)cc1 (centres undefined)	5.5	i	210.9	i	/
CCCC[C@@H]1C=C(C(=O)O)[C@H](c2ccc(CC)cc2)N1S(=O)(=O)c1ccc(C)cc1	-9.9	/	245.9	/	2.1
O=S(=O)(Nc1ncccn1)c1ccc(F)cc1	4.8	i	141.9	i	4.4
COc1cc(CNCCc2ccccc2F)ccc1OCc1ccc(Cl)nc1	27.8	i	260.3	i	/
CCN1/C(=C/C=C/C=C/c2sc3ccccc3[n+]2CC)Sc2ccccc21	i	i	851.7	i	/
COc1ccc(S(=O)(=O)Nc2ccc(-n3cnnn3)cc2)cc1[N+](=O)[O-]	2.4	/	583.6	/	/
Cc1c(O)c(CN2CCCC2)cc2c1oc(=O)c1ccccc12	-0.5	i	215.1	i	/
O=C(c1ccoc1)N1CCC2(CC1)Oc1ccc(Cl)cc1C(=O)C21CC(c2cccnc2)=NO1 (centres undefined)	20.1	i	560.6	i	/
O=c1c2[nH]c3ccc(Br)cc3c2ncn1Cc1ccncc1	6.4	i	120.3	i	-9.5
O=C1Cc2cc(S(=O)(=O)Nc3ccc(F)cc3Cl)ccc2N1	14.5	/	255.5	/	/
Cc1c(C(=O)NCc2nnc(-c3ccccc3)o2)oc2c(F)cccc12	4.5	i	305.9	i	/
COc1cc(Cl)cc(/C=C/c2ccc3ccccc3n2)c1OC(C)=O	41.2	i	152.9	i	-19.2
Cc1c(C(=O)NNC(=S)Nc2ccc(S(N)(=O)=O)cc2)oc2ccccc12	0.2	i	144.8	i	/
CCN(CC)c1ccc(/C=C(\C#N)C(N)=O)cc1	/	/	/	/	-1.6
Cc1cc(Cl)nc(-n2nc(C)cc2C)n1	17.1	i	386.5	i	2.0
SMILES	VLA-4 inh	CHT allo act	T cell modulator	CHT inh	VLA-4 allo CP	others
N#CCc1ccc(NC(=O)Cn2c(=O)oc3ccccc32)cc1	14.4	i	204.5	i	-15.4
Cc1ccc(CN2CCN(Cc3cccc(OCCO)c3)CC2CCO)o1 (centres undefined)	42.5	i	256.8	i	5.4
O=S(=O)(Nc1ccc(S(=O)(=O)Nc2ncccn2)cc1)c1ccccc1	-0.8	i	140.2	i	/
COc1ccc(N(C(=O)c2ccc(S(=O)(=O)N3CCCC3)cc2)C2C=CS(=O)(=O)C2)cc1 (centres undefined)	14.6	i	385.0	i	/
C/C(=N\NC(=O)c1ccccc1O)c1cccs1	-23.5	i	680.7	i	/
O=C1C2CCCN2C(=O)N1CCCN1CCN(c2ccc([N+](=O)[O-])cc2)CC1 (centres undefined)	7.5	i	200.4	i	/
Cc1cc(Cl)c(S(=O)(=O)N2CCCC2)cc1OCC(=O)NC1CCCCC1	68.3*	i	284.7	-5.16*	6.5	CHT block conf=57.3%*;HEK293 MPD ctr=i
CCc1ccc([C@H]2C(C(=O)O)=C[C@@H](CC)N2S(=O)(=O)c2ccc(C)cc2)cc1	23.5	/	348.0	/	-1.4
C=CCNc1ncnc2c1cnn2-c1ccc(C)cc1C	-18.8	i	410.0	i	/
CCN(C(=O)COC(=O)c1ccc(SC)cc1OC)C1CCS(=O)(=O)C1 (centres undefined)	-12.0	/	144.9	/	/
COC(=O)c1sc(NC(=O)C2c3ccccc3Oc3ccccc32)c(C(=O)OC)c1C	0.3	i	234.4	i	-2.1
COC(=O)[C@]1(Cc2ccccc2)N[C@H](CN(C)C(=O)Nc2ccc(F)cc2)[C@@H]2C(=O)N(Cc3ccccc3)C(=O)[C@@H]21	0.9	/	517.9	/	2.0
Cn1c(-c2cccc(Br)c2)cnc1NCc1ccccc1O	1.8	i	94.8	i	/
CCCc1ccc(OCc2ccc(C(=O)NCc3cccnc3)o2)c(OC)c1	55.8*	i	467.0	-5.65*	8.4	CHT block conf=68.5%*;HEK293 MPD ctr=i
COc1ccc(CCNC(=O)Cc2cccc(C(F)(F)F)c2)cc1OC	-4.6	i	163.8	i	/
CC(O)[C@H]1CNC(=O)C(=O)N1CCc1cccc(F)c1 (some centres undefined)	-1.4	i	681.3	i	/
COc1ccc(NC(=S)N2CCCC(c3nc4ccc(C)cc4[nH]3)C2)c(OC)c1 (centres undefined)	54.3*	i	270.7	i	15.0
CCN1CCN(C(=O)c2ccc(CS(=O)(=O)Cc3ccccc3C)o2)CC1	5.1	i	405.5	i	/
